Measured values as given in ChEMBL document CHEMBL2157999, “Potent small molecule Hedgehog agonists induce VEGF expression in vitro” (Bioorg Med Chem, 2012).
Activity calls are given as the source filed them. No cut-off for these calls is given here.

Key:
Sonic hedgehog protein = Sonic hedgehog protein (Mus musculus, UniProt Q62226); test: Activation of Shh pathway in mouse Shh-Light II cells assessed as induction of gli1 expression after 48 hrs by […] luminescence assay; format: functional, cell-based
Method in brief: (§1)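 Shh-Light II cells were given compounds from DMSO stocks (final DMSO 0.1%; top concentration 1000 nm) for 48 h, then PBS-washed and lysed. Gli reporter luminescence was measured by dual-luciferase and normalized to constitutive Renilla. EC50 came from a Hill-slope fit of RLU/s versus concentration. 2–4 independent experiments, each in technical triplicate.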

HUVEC [1] = test: Cytotoxicity against HUVEC up to 10 uM after 24 hrs by WST-1 assay; format: cell-based; details: human
Method in brief: (§2)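 HUVEC were seeded at 7500 cells/well and exposed to a compound concentration series (<0.5% DMSO) for 24 h. WST-1 was then added and incubated 24 h. Absorbance at 440 and 650 nm was read, and the absorbance difference was plotted against concentration.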

HUVEC [2] = test: Induction of HUVEC proliferation after 48 hrs by BrdU-incorporation assay; format: functional, cell-based; details: Homo sapiens
Method in brief: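 HUVEC were seeded at 5000 cells/well. After 24 h the medium was swapped for a compound dilution series (≤0.5% DMSO) and incubated 48 h. BrdU incorporation was read by chemiluminescent ELISA.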

HUVEC [3] = test: Induction of angiogenesis in HUVEC assessed as formation of cell sprouts after 48 hrs by 3D spheroid angiogenesis assay; details: Homo sapiens
[4] = target: Sonic hedgehog protein (Mus musculus) (UniProt Q62226); test: Activation of Shh pathway in mouse Shh-Light II cells assessed as induction of gli1 expression at 1 uM after 48 hrs by […] luminescence assay; format: functional, cell-based; method in brief: as §1
HUVEC [5] = test: Cytotoxicity against HUVEC after 24 hrs by WST-1 assay; format: cell-based; details: Homo sapiens; method in brief: as §2
[6] = Ratio of compound IC50 to SAG IC50 for HUVEC; format: ADME, cell-based; details: human, HUVEC cells; read-out: Ratio IC50
[7] = target: Sonic hedgehog protein (Homo sapiens) (UniProt Q15465); test: Activation of Shh pathway in human foreskin fibroblasts assessed as increase in VEGF expression after 48 hrs by ELISA
Method in brief: (§3)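 Primary foreskin fibroblasts were plated in DMEM with 10% FBS for 24 h, washed free of nonadherent cells and reseeded at 14000 cells/well. After 72 h the medium was replaced with compound (0.1–1.0 µm range, <0.1% DMSO). Cells were held 48 h at 37 °C, 5% CO2. Three independent experiments.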

[8] = target: Sonic hedgehog protein (Homo sapiens) (UniProt Q15465); test: Activation of Shh pathway in human foreskin fibroblasts assessed as increase in VEGF expression at 0.1 to 1 uM after 48 hrs by ELISA relative to control; method in brief: as §3
[9] = target: Sonic hedgehog protein (Homo sapiens) (UniProt Q15465); test: Activation of Shh pathway in human foreskin fibroblasts assessed as induction of maximum VEGF expression at 1 uM after 48 hrs by ELISA relative to control; method in brief: as §3
[10] = target: Sonic hedgehog protein (Homo sapiens) (UniProt Q15465); test: Activation of Shh pathway in human foreskin fibroblasts assessed as induction of maximum VEGF expression at 0.5 uM after 48 hrs by ELISA relative to control; method in brief: as §3

Sequence of Sonic hedgehog protein (Homo sapiens) (Q15465 24-197 limits assumed): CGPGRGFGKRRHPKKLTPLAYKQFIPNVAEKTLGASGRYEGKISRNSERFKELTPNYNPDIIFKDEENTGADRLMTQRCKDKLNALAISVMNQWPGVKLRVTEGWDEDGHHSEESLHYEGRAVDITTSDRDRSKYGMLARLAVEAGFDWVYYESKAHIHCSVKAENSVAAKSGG
Sequence of Sonic hedgehog protein (Q62226 25-198 limits assumed): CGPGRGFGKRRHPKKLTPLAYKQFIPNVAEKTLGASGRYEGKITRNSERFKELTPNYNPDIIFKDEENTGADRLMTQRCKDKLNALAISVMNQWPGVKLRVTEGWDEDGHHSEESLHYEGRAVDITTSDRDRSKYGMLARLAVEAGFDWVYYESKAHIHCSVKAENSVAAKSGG

Row | SMILES | Activity [4] | Activity (HUVEC [2]) | Activity (HUVEC [3]) | also measured
1 | CN[C@H]1CC[C@@H](N(Cc2cccc(-c3ccncc3)c2)C(=O)c2sc3cccc(Cl)c3c2Cl)CC1 | – | inactive | inactive | EC50 (Sonic hedgehog protein): 7.6 nM; Activity (HUVEC [1]): Non-toxic
2 | N#Cc1ccc(CN(C(=O)c2sc3ccccc3c2Cl)C2CCNCC2)cc1 | inactive | inactive | inactive | –
3 | CN[C@H]1CC[C@H](N(Cc2cccc(-c3ccncc3)c2)C(=O)c2[nH]c3ccccc3c2Cl)CC1 | – | inactive | inactive | EC50 (Sonic hedgehog protein): 118 nM; Activity (HUVEC [1]): Non-toxic
4 | CC(=O)Nc1ccc(CN(C(=O)c2sc3cccc(Cl)c3c2Cl)C2CCNCC2)cc1 | inactive | inactive | inactive | –
5 | CN[C@H]1CC[C@H](N(Cc2cccc(-c3ccncc3)c2)C(=O)c2sc3cccc(Cl)c3c2Cl)CC1 | – | inactive | inactive | EC50 (Sonic hedgehog protein): 21.9 nM; Activity (HUVEC [1]): Non-toxic; IC50 (HUVEC [5]): 250000 nM; selectivity ratio [6]: 10; Activity [7]: Dose-dependent effect; fold change (FC) [8]: 7; Activity [9]: 32.4 pg/mL
6 | N#Cc1ccc(CN(C(=O)c2sc3cccc(Cl)c3c2Cl)C2CCNCC2)cc1 | inactive | inactive | inactive | –
7 | Cc1c(C(=O)N(Cc2ccco2)C2CCNCC2)oc2ccccc12 | inactive | inactive | inactive | –
8 | O=C(c1sc2ccccc2c1Cl)N(Cc1cccs1)C1CCNCC1 | inactive | inactive | inactive | –
9 | CN[C@H]1CC[C@H](N(Cc2cccc(-c3ccncc3)c2)C(=O)c2sc3ccccc3c2Cl)CC1 | – | inactive | inactive | EC50 (Sonic hedgehog protein): 8.8 nM; Activity (HUVEC [1]): Non-toxic; IC50 (HUVEC [5]): 22000 nM; Activity [7]: Dose-dependent effect; fold change (FC) [8]: 7; Activity [10]: 29.6 pg/mL
10 | CC(=O)Nc1ccc(CN(C(=O)c2sc3ccccc3c2Cl)C2CCNCC2)cc1 | inactive | inactive | inactive | –
11 | CN[C@H]1CC[C@@H](N(Cc2cccc(-c3ccncc3)c2)C(=O)c2sc3ccccc3c2Cl)CC1 | – | inactive | inactive | EC50 (Sonic hedgehog protein): 61.8 nM; Activity (HUVEC [1]): Non-toxic; Activity [7]: Dose-dependent effect; fold change (FC) [8]: 7; Activity [9]: 23.8 pg/mL
12 | CN[C@H]1CC[C@H](N(Cc2cccc(-c3ccncc3)c2)C(=O)c2ccc(-c3ccccc3)o2)CC1 | – | inactive | inactive | EC50 (Sonic hedgehog protein): 53.8 nM; Activity (HUVEC [1]): Non-toxic
13 | O=C(c1sc2ccccc2c1Cl)N(Cc1ccco1)C1CCNCC1 | inactive | inactive | inactive | –
14 | CN[C@H]1CC[C@H](N(Cc2cccc(-c3ccncc3)c2)C(=O)c2sc3cc(F)ccc3c2Cl)CC1 | – | inactive | inactive | EC50 (Sonic hedgehog protein): 176 nM; Activity (HUVEC [1]): Non-toxic; Activity [7]: Dose-dependent effect; fold change (FC) [8]: 7; Activity [9]: 32.2 pg/mL
15 | O=C(c1sc2cccc(Cl)c2c1Cl)N(Cc1ccco1)C1CCNCC1 | inactive | inactive | inactive | –
16 | O=C(c1sc2cc(F)ccc2c1Cl)N(Cc1ccco1)C1CCNCC1 | inactive | inactive | inactive | –
17 | CC(=O)Nc1ccc(CN(C(=O)c2oc3ccccc3c2C)C2CCNCC2)cc1 | inactive | inactive | inactive | –
18 | N#Cc1ccc(CN(C(=O)c2sc3cc(F)ccc3c2Cl)C2CCNCC2)cc1 | inactive | inactive | inactive | –
19 | Cc1c(C(=O)N(Cc2cccs2)C2CCNCC2)oc2ccccc12 | inactive | inactive | inactive | –
20 | O=C(c1sc2ccccc2c1Cl)N(Cc1ccnc2ccccc12)C1CCNCC1 | inactive | inactive | inactive | –

Second part, led by results:

Row | Activity [4] | SMILES | Activity (HUVEC [2]) | Activity (HUVEC [3]) | also measured
21 | inactive | CN[C@H]1CC[C@H](N(Cc2cccc(-c3ccncc3)c2)C(=O)c2sc3cc(Cl)ccc3c2Cl)CC1 | inactive | inactive | –
22 | inactive | CN[C@H]1CC[C@H](N(Cc2ccncc2)C(=O)c2sc3ccccc3c2Cl)CC1 | inactive | inactive | –
23 | inactive | CN[C@H]1CC[C@H](N(Cc2cccc(-c3ccncc3)c2)C(=O)c2oc3ccccc3c2C)CC1 | inactive | inactive | –
24 | inactive | CCOc1cc(C(=O)N(Cc2cccc(-c3ccncc3)c2)[C@H]2CC[C@H](NC)CC2)cc(OCC)c1OCC | inactive | inactive | –
25 | inactive | O=C(c1sc2cc(F)ccc2c1Cl)N(Cc1cccc(-c2ccncc2)c1)C1CCNCC1 | inactive | inactive | –
26 | inactive | O=C(c1sc2ccccc2c1Cl)N(Cc1cccc(-c2ccncc2)c1)C1CCNCC1 | inactive | inactive | –
27 | inactive | O=C(c1sc2cccc(Cl)c2c1Cl)N(Cc1cccc(-c2ccncc2)c1)C1CCNCC1 | inactive | inactive | –
28 | inactive | O=C(c1sc2ccccc2c1Cl)N(Cc1cccc(Br)c1)C1CCNCC1 | inactive | inactive | –
29 | inactive | CN[C@H]1CC[C@H](N(Cc2cccc(-c3ccncc3)c2)C(=O)c2cc3ccccc3s2)CC1 | inactive | inactive | –
30 | inactive | CN[C@H]1CC[C@H](NCc2cccc(-c3ccncc3)c2)CC1 | inactive | inactive | –
31 | inactive | CN[C@H]1CC[C@H](N(Cc2ccnc3ccccc23)C(=O)c2sc3ccccc3c2Cl)CC1 | inactive | inactive | –
32 | inactive | CC(=O)Nc1ccc(CN(C(=O)c2sc3cc(F)ccc3c2Cl)C2CCNCC2)cc1 | inactive | inactive | –
